What was measured:
[1] = test system: SARS-CoV-2; format: cell-based
[2] = test system: SARS-CoV-2; conditions: COVID-19 patients, on the 6th day; cited from earlier work
[3] = In vivo acute toxicity assay; conditions: oral 230 mg/kg twice a day
Procedure, shortened: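 Test compounds as sulfate salts, dissolved in physiological saline. Mice (25 g) were fasted overnight: 16 male and 16 female in four groups (n = 8), male and female vehicle controls and male and female test groups. They were dosed intragastrically with vehicle or 230 mg/kg twice a day. Death, daily behaviour and body weight were monitored for 20 days, and survival was plotted as curves.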

In the case of `CCN(CCO)CCCC(C)Nc1ccnc2cc(Cl)ccc12.O=S(=O)(O)O` (racemic) [Rac-HCQ, hydroxychloroquine, reference compound], the “inhibition of cytopathic changes caused by the virus” value [1] is given as “complete inhibition” and the “nasopharyngeal swab virus negative rate” value [2] is given as 57.1%.
With `CCC(CC)COC(=O)[C@H](C)N[P@](=O)(OC[C@H]1O[C@@](C#N)(c2ccc3c(N)ncnn23)[C@H](O)[C@@H]1O)Oc1ccccc1` [Remdesivir, reference compound] the “inhibition of the occurrence of lesions (CPE)” value [1] was “completely inhibited”.
For “(R)-2-((4-((7-chloroquinolin-4-yl) amino) pentyl) (ethyl) amino) ethan-1-ol sulfate [R-HCQ]”, the “inhibition of cytopathic changes caused by the virus” value [1] was “complete inhibition”, the “tolerability in mice compared to Rac-HCQ and S-HCQ” value [3] was “better tolerated” and the “day until which mice performed well” value ([3]; monitored 20 days) was 12 dpd.
In the case of “(S)-2-((4-((7-chloroquinolin-4-yl) amino) pentyl) (ethyl) amino) ethan-1-ol sulfate [S-HCQ]”, the “inhibition of cytopathic changes caused by the virus” value [1] is reported as “complete inhibition” and the “day at which mice appeared malaise” value ([3]; monitored 20 days) is reported as 9 dpd.
